Laboratory results published in ChEMBL document CHEMBL5678814, “Novel Mps1 Kinase Inhibitors with Potent Antitumor Activity” (Mol Cancer Ther, 2016).
pIC50, pKd: −log10 of the molar value.

What was measured:
[1] = target: Mitogen-activated protein kinase 9 (Homo sapiens, UniProt P45984); assay: Binding affinity to JNK2 (unknown origin) assessed as dissociation constant
[2] = target: Serine/threonine-protein kinase 38 (Homo sapiens, UniProt Q15208); assay: Binding affinity to NDR1 (unknown origin) assessed as dissociation constant
Serine/threonine-protein kinase 38, sequence (Q15208 whole entry): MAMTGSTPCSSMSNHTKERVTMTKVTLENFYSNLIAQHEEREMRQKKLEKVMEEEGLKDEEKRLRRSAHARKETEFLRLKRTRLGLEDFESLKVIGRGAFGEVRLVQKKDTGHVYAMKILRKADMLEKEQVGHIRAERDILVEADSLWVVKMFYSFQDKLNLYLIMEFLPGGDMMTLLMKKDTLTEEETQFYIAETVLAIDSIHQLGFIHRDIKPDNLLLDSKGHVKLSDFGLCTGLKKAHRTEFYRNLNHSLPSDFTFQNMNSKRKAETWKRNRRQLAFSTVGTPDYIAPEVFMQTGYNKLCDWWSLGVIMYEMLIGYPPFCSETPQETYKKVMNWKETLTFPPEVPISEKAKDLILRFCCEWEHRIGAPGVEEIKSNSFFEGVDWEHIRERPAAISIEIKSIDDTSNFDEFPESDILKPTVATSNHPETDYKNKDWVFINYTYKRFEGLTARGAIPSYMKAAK

[3] = system: KU-19-19; assay: Antiproliferative activity against human KU-19-19 cells assessed as cell growth inhibition incubated for 96 hrs by MTS assay; format: functional, cell-based; conditions: KU-19-19, 96 h
[4] = system: OCI-LY19; assay: Antiproliferative activity against human OCILY19 cells assessed as cell growth inhibition incubated for 96 hrs by MTS assay; format: functional, cell-based; conditions: OCI-LY19, 96 h
[5] = system: TMD8; assay: Antiproliferative activity against human TMD8 cells assessed as cell growth inhibition incubated for 96 hrs by MTS assay; format: functional, cell-based; conditions: TMD8, 96 h
[6] = system: SJRH30; assay: Antiproliferative activity against human Rh30 cells assessed as cell growth inhibition incubated for 96 hrs by MTS assay; format: functional, cell-based; conditions: SJRH30, 96 h
[7] = system: SAOS-2; assay: Antiproliferative activity against human SAOS-2 cells assessed as cell growth inhibition incubated for 96 hrs by MTS assay; format: functional, cell-based; conditions: SAOS-2, 96 h
[8] = Clearance in male CD1 mouse blood at 0.5 mg/kg, iv measured after 24 hrs by LC/-MS/MS analysis; format: ADME, organism-based
In short: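 Male CD1 mice received a single iv bolus of 0.5 mg/kg in 1% DMSO/99% plasma. Plasma was sampled at 2, 5, 15, 30 and 45 min and at 1, 2, 4, 6, 8 and 24 h, precipitated with ice-cold acetonitrile (1:5), and supernatants were run by LC/MS-MS. Parameters were estimated from plasma concentration data, with AUC by the log-linear trapezoidal rule.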

[9] = Half life in male Wistar rat plasma at 0.5 mg/kg, iv measured after 24 hrs by LC/-MS/MS analysis; format: ADME, organism-based
[10] = Tmax in male Wistar rat plasma at 0.5 mg/kg, po measured after 24 hrs by LC/-MS/MS analysis; format: ADME, organism-based
In short: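 Male Wistar rats given 0.5 mg/kg orally. Plasma collected from 8 min to 24 h, precipitated with ice-cold acetonitrile (1:5), and analysed by LC/MS-MS. Cmax and Tmax read directly from concentration–time profiles.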

[11] = Cmax in female NMRI mouse plasma at 1 mg/kg, po measured after 24 hrs by LC/-MS/MS analysis
[12] = Oral bioavailability in female NMRI mouse plasma at 1 mg/kg measured after 24 hrs by LC/-MS/MS analysis
[13] = system: FaDu; assay: Antiproliferative activity against human FaDu cells assessed as cell growth inhibition incubated for 96 hrs by crystal violet staining
[14] = system: A549; assay: Antiproliferative activity against human A549 cells assessed as cell growth inhibition incubated for 96 hrs by crystal violet staining; conditions: A549, 96 h
[15] = system: HT-29; assay: Antiproliferative activity against human HT-29 cells assessed as cell growth inhibition incubated for 96 hrs by crystal violet staining; conditions: HT-29, 96 h
[16] = system: L-363; assay: Antiproliferative activity against human L-363 cells assessed as cell growth inhibition incubated for 96 hrs by crystal violet staining; conditions: L-363, 96 h
[17] = system: OPM-2; assay: Antiproliferative activity against human OPM-2 cells assessed as cell growth inhibition incubated for 96 hrs by crystal violet staining; conditions: OPM-2, 96 h
[18] = system: HCT-15; assay: Antiproliferative activity against human HCT-15 cells assessed as cell growth inhibition incubated for 96 hrs by crystal violet staining; conditions: HCT-15, 96 h
[19] = system: Calu-6; assay: Antiproliferative activity against human Calu-6 cells assessed as cell growth inhibition incubated for 96 hrs by crystal violet staining; conditions: Calu-6, 96 h
[20] = system: SK-BR-3; assay: Antiproliferative activity against human SK-BR-3 cells assessed as cell growth inhibition incubated for 96 hrs by crystal violet staining; conditions: SK-BR-3, 96 h
[21] = system: HCT-116; assay: Antiproliferative activity against human HCT-116 cells assessed as cell growth inhibition incubated for 96 hrs by crystal violet staining; conditions: HCT-116, 96 h
[22] = Antiproliferative activity against human OUMS-23 cells assessed as cell growth inhibition incubated for 96 hrs by crystal violet staining; conditions: OUMS-23, 96 h
[23] = system: SK-MEL3; assay: Antiproliferative activity against human SK-MEL3 cells assessed as cell growth inhibition incubated for 96 hrs by crystal violet staining; conditions: SK-MEL3, 96 h
[24] = system: OVCAR-8; assay: Antiproliferative activity against human OVCAR-8 cells assessed as cell growth inhibition incubated for 96 hrs by crystal violet staining; conditions: OVCAR-8, 96 h
[25] = system: COLO-829; assay: Antiproliferative activity against human COLO-829 cells assessed as cell growth inhibition incubated for 96 hrs by crystal violet staining; conditions: COLO-829, 96 h
[26] = Antiproliferative activity against human HeLa-MaTu cells assessed as cell growth inhibition incubated for 96 hrs by crystal violet staining
[27] = system: NCI-H1299; assay: Antiproliferative activity against human NCI-H1299 cells assessed as cell growth inhibition incubated for 96 hrs by crystal violet staining; conditions: NCI-H1299, 96 h
[28] = system: NCI-H1770; assay: Antiproliferative activity against human NCI-H1770 cells assessed as cell growth inhibition incubated for 96 hrs by crystal violet staining; conditions: NCI-H1770, 96 h
[29] = system: NCI-H2009; assay: Antiproliferative activity against human NCI-H2009 cells assessed as cell growth inhibition incubated for 96 hrs by crystal violet staining; conditions: NCI-H2009, 96 h
[30] = system: RPMI-7951; assay: Antiproliferative activity against human RPMI-7951 cells assessed as cell growth inhibition incubated for 96 hrs by crystal violet staining; conditions: RPMI-7951, 96 h
[31] = system: SK-MEL-28; assay: Antiproliferative activity against human SK-MEL-28 cells assessed as cell growth inhibition incubated for 96 hrs by crystal violet staining; conditions: SK-MEL-28, 96 h
[32] = system: COLO 320DM; assay: Antiproliferative activity against human COLO 320DM cells assessed as cell growth inhibition incubated for 96 hrs by crystal violet staining
[33] = Antiproliferative activity against human HeLa-MaTu-ADR cells assessed as cell growth inhibition incubated for 96 hrs by crystal violet staining

Mitogen-activated protein kinase 9, sequence (P45984 whole entry): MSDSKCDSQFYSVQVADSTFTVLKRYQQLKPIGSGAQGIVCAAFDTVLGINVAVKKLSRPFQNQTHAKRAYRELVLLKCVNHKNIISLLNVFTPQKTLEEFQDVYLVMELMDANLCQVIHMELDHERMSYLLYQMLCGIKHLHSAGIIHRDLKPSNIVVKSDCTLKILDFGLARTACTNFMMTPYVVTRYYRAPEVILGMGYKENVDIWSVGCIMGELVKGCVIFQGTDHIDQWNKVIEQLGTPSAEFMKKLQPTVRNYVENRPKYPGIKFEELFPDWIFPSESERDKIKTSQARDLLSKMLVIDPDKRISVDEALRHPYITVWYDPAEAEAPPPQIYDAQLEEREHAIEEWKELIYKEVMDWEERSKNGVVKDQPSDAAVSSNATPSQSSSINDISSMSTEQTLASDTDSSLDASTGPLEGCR

Question: With `COc1cc(S(C)(=O)=O)ccc1Nc1nc2ccc(-c3ccc(NC(=O)[C@H](C)c4ccc(F)cc4)cc3)cn2n1` [BAY-1161909] as the compound, how does the pKd [1] read?
Answer: The pKd was 6.80.

Question: And the pKd [2]?
Answer: Its pKd is 4.40.

Question: What about the pIC50 [3] of the same compound?
Answer: Its pIC50 is 7.07.

Question: And the pIC50 [4]?
Answer: Its pIC50 is 7.21.

Question: What about the pIC50 [5] of the same compound?
Answer: Its pIC50 is 6.62.

Question: And the pIC50 [6]?
Answer: The pIC50 was 6.35.

Question: And the pIC50 [7]?
Answer: Its pIC50 is 6.28.

Question: What about the clearance [8] of the same compound?
Answer: Its clearance is 11.5 mL/min/kg.

Question: And the half-life [9]?
Answer: Its half-life is 14 h.

Question: And the Tmax [10]?
Answer: Its Tmax is 4 h.

Question: And the Cmax [11]?
Answer: Its Cmax is 120 ng/mL.

Question: What about the bioavailability [12] of the same compound?
Answer: Its bioavailability is 59%.

Question: What about the pIC50 [13] of the same compound?
Answer: The pIC50 was 6.57.

Question: And the pIC50 [14]?
Answer: Its pIC50 is 6.89.

Question: And the pIC50 [15]?
Answer: The pIC50 was 7.00.

Question: And the pIC50 [16]?
Answer: The pIC50 was 7.49.

Question: What about the pIC50 [17] of the same compound?
Answer: Its pIC50 is 6.89.

Question: What about the pIC50 [18] of the same compound?
Answer: Its pIC50 is 6.96.

Question: What about the pIC50 [19] of the same compound?
Answer: Its pIC50 is under 5.52.

Question: And the pIC50 [20]?
Answer: Its pIC50 is under 5.52.

Question: What about the pIC50 [21] of the same compound?
Answer: The pIC50 was 7.25.

Question: And the pIC50 [22]?
Answer: The pIC50 was under 5.52.

Question: And the pIC50 [23]?
Answer: The pIC50 was 7.28.

Question: What about the pIC50 [24] of the same compound?
Answer: Its pIC50 is 6.72.

Question: What about the pIC50 [25] of the same compound?
Answer: The pIC50 was 6.52.

Question: And the pIC50 [26]?
Answer: Its pIC50 is 6.70.

Question: And the pIC50 [27]?
Answer: The pIC50 was 6.92.

Question: And the pIC50 [28]?
Answer: The pIC50 was 7.00.

Question: What about the pIC50 [29] of the same compound?
Answer: The pIC50 was 6.25.

Question: And the pIC50 [30]?
Answer: Its pIC50 is 6.55.

Question: And the pIC50 [31]?
Answer: The pIC50 was 6.17.

Question: What about the pIC50 [32] of the same compound?
Answer: The pIC50 was 6.96.

Question: What about the pIC50 [33] of the same compound?
Answer: The pIC50 was 6.74.
